A selection: hits, their analogues and other compounds. The true share with any hit is near 1.1%.
Arr AP2 block: blocks beta-arrestin peptide binding to AP2 adaptin | FITC-arrestin peptide / GST-AP2 beads, flow cytometry; AP2 beta2 appendage carries R879A mutation | inhibition, % at 10 µM | hit rate 0.31% among 340,000 | AID 504490;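 active = inhibition above a set limit, near 3 SD of compounds lacking own fluorescence, cut at about 54% in these data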
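Material – AP2 appendage R879A on GSH beads · Buffer or medium – PBS with 0.05% Tween 20 and 0.1% BSA · Probe or stimulus – fluorescein-tagged arrestin peptide at 50 nM final · Incubation – compound with beads 12 min RT, then probe 1 h RT · Detection – high-throughput flow cytometry of beads, ex 488, em 535 nm · Evaluation – percent response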
DSG3 Ab inh: blocks pemphigus antibody binding to human desmoglein-3; DSG3-coupled beads, scFv-anti-DSG3-GFP binding, flow cytometry; hits give low values; P32926; binding (percent of control), % at 10 µM; AID 588358; hit rate 0.48% among 310,000;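 active = binding more than 3 SD below its plate's average and above zero; inconclusive = below that plate limit but binding exactly zero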;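 note: hits lower antibody fragment binding to DSG3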
Target sequence (P32926 whole entry, looked up, the tested form may be a part): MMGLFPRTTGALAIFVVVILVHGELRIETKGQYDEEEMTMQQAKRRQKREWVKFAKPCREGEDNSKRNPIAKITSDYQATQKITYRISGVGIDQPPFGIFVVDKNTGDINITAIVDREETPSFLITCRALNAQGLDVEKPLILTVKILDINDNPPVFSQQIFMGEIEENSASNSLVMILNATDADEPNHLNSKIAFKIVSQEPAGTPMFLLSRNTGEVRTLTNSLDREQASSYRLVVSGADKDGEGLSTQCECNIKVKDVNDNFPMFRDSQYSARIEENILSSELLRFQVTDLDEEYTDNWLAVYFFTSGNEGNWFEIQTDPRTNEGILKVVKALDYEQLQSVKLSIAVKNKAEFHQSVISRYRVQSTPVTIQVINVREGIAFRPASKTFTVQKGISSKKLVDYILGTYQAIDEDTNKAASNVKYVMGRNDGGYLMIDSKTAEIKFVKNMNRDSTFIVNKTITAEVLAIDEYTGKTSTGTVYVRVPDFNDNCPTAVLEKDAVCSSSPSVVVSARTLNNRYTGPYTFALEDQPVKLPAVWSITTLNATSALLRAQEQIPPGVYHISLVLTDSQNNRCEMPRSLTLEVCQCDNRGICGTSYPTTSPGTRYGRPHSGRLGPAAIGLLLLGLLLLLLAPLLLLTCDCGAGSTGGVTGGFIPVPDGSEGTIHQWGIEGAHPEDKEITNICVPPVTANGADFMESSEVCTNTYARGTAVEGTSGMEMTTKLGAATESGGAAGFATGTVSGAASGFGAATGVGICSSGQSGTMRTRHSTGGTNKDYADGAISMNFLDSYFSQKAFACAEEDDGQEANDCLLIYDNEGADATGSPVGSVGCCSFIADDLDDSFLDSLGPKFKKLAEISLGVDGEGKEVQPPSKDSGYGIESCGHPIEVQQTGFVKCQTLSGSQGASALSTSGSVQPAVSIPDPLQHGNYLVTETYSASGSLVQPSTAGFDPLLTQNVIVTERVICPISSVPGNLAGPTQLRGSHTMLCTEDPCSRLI
Avidin bead fluor: avidin bead compound fluorescence profile | AID 1775 | hit rate 0.38% among 220,000 | fluorescence (KMESF) at 10 µM | Avidin beads, compound fluorescence 488/530 nm, flow cytometry; hits give high values; in the data active = fluorescence above about 47
GSH bead fluor: compound fluoresces at 488/530 nm on GSH beads | GSH beads flow cytometry, compound fluorescence 488/530 nm; hits give high values | fluorescence (KMESF) at 10 µM | hit rate 0.25% among 190,000 | AID 1776; in the data active = fluorescence above about 89;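 note: glutathione beads carrying GST-tagged Bcl family fusion proteins plus one bare bead set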
Of the large screens only hits and unclear results are named; the others gave an inactive call.

CN(C)S(=O)(=O)N1CCN(S(=O)(=O)c2ccc3ccccc3c2)CC1	DSG3 Ab inh 73.5
COc1ccc(Cl)cc1NC(=O)COC(=O)C1CC1	none (no result: Avidin bead fluor, GSH bead fluor)
CCCCN(CC)CCCNC(=O)c1cc2cc3ccc(C)cc3nc2o1	DSG3 Ab inh 69.4 (no result: Avidin bead fluor, GSH bead fluor)
O=C(CN(CC1CCCO1)C(=O)CNS(=O)(=O)c1ccccc1)NCc1ccc(F)cc1 (stereo not given)	none (no result: Avidin bead fluor, GSH bead fluor)
CCc1ccc(N(C(C)=O)c2nc(CCl)cs2)cc1	DSG3 Ab inh 87
CS(=O)(=O)N(Cc1ccccc1)c1ccc(C(=O)NCCSCc2ccco2)cc1	GSH bead fluor 88 (no result: DSG3 Ab inh)
COc1ccc(-c2nnc(COc3ccc4ccccc4c3)o2)cc1OC	none
CC1(C)COC2(OC1)C(=O)N(CN1CCOCC1)c1ccccc12	Avidin bead fluor 124
Cn1c(SCc2cccc(F)c2)nnc1-c1cnccn1	DSG3 Ab inh 77.3 (no result: GSH bead fluor)
CCOC(=O)C1=C(Cc2ccc(C)cc2)C(=O)c2ccccc2C1=O	GSH bead fluor 226 (no result: Arr AP2 block, DSG3 Ab inh)
O=C(COn1nnc2ccc(Cl)cc21)NC12CC3CC(CC(C3)C1)C2	DSG3 Ab inh 86
CC1(c2ccccc2)NC(=O)N(CCOc2ccccc2)C1=O (stereo not given)	GSH bead fluor 263 (no result: DSG3 Ab inh)
CC(C)(C)N=C1NN=C(c2cc3ccccc3o2)CS1	none
COc1ccc(NC(=O)CSc2nc3ccccc3nc2N2CCCCC2)cc1	none (no result: Avidin bead fluor, GSH bead fluor)
Cc1sc2nc(CSCC(=O)NC(C)(C)C)[nH]c(=O)c2c1C	Arr AP2 block 55
CCN1c2ccccc2N(C)C1(C)c1ccccc1 (stereo not given)	Arr AP2 block 75
CC(C)c1ccc(NC(=O)CN2CCN(C(=O)C3CCCO3)CC2)cc1 (stereo not given)	none (no result: DSG3 Ab inh, Avidin bead fluor, GSH bead fluor)
Oc1ccccc1C(Nc1nccs1)c1ccc2cccnc2c1O (stereo not given)	DSG3 Ab inh 70 (no result: GSH bead fluor)
CSc1ccccc1NC(=O)CN(C)CC(=O)Nc1c(F)cccc1F	Avidin bead fluor 58
O=C(Cc1ccccc1F)Nc1cccc2cccnc12	none
CCOc1ccc(NC(=O)CSc2nnc(C)n2CC)cc1	DSG3 Ab inh 78.4 (no result: Avidin bead fluor, GSH bead fluor)
C#CCOCC1CN(c2ccccc2)C(=O)O1 (stereo not given)	none (no result: Arr AP2 block, Avidin bead fluor, GSH bead fluor)
COC(=O)c1ccc(NS(=O)(=O)c2ccc3c(c2)oc(=O)n3C)cc1	DSG3 Ab inh 92
Cc1ccc(C)c(NC(=O)C2CCCN(S(=O)(=O)c3c(C)nn(C)c3C)C2)c1 (stereo not given)	none (no result: Avidin bead fluor, GSH bead fluor)
CC(=O)c1sc(NC(=O)CN2C(=O)C3CC=CCC3C2=O)nc1-c1ccccc1 (stereo not given)	none (no result: Avidin bead fluor, GSH bead fluor)
C/C(=N\NC(=O)c1cccc(S(=O)(=O)N2CCCC2)c1)c1ccc(F)cc1	none (no result: Avidin bead fluor, GSH bead fluor)
O=[N+]([O-])c1ccc(OCc2cnc(Cl)s2)c([N+](=O)[O-])c1	DSG3 Ab inh 87
O=C(CN1C(=O)/C(=C2\SC(=S)N(CCS(=O)(=O)O)C2=O)c2ccccc21)Nc1cccc(Br)c1	DSG3 Ab inh 45 (no result: Avidin bead fluor, GSH bead fluor)
CCn1c(SCC(=O)Nc2nc3ccc(C)cc3s2)nc2c(c1=O)SC(C)C2 (stereo not given)	Avidin bead fluor 117
CCOc1ccc(C(C)=O)cc1N1C(=O)C2C3C=CC(C3)C2C1=O (stereo not given)	none
Cc1ccc2nc(-c3ccc(O)cc3)oc2c1	none (no result: Avidin bead fluor, GSH bead fluor)
COc1ccc(CCC(=O)OCc2csc(CC(=O)Nc3ccc(C)cc3)n2)cc1OC	none (no result: Avidin bead fluor, GSH bead fluor)
O=C(Nc1ccc(Nc2ccccc2)cc1)C1CC1	none
COCc1cc(C)n(CC(=O)Nc2ccc(Cl)cc2Cl)c(=O)c1C#N	DSG3 Ab inh -3.1
CCN(C(=O)c1cc2cccc(OC)c2oc1=O)C1CCCCC1	Avidin bead fluor 112
CC(=O)c1ccc(-n2c(SCC(=O)c3c[nH]c4ccccc34)nc3ccccc3c2=O)cc1	Avidin bead fluor 2389
O=C(O)CCCN1C(=O)/C(=C/c2ccc(-c3nc4ccccc4s3)o2)SC1=S	DSG3 Ab inh 89
Cc1ccsc1C(=O)OC1CCOC1=O (stereo not given)	GSH bead fluor 271
Cc1cc(NC(=O)COc2ccc(C(C)(C)C)cc2)no1	none (no result: Avidin bead fluor, GSH bead fluor)
CC1(C)Cc2cccc(OCC(=O)Nc3ccccc3C(F)(F)F)c2O1	DSG3 Ab inh 76.7 (no result: Avidin bead fluor, GSH bead fluor)
Nn1c(SCC(=O)Nc2ccc(S(N)(=O)=O)cc2)nnc1C(F)(F)F	none (no result: GSH bead fluor)
O=C(NCCC1=CCCCC1)C(=O)NCc1ccncc1	DSG3 Ab inh 52
Cc1nnc(N(Cc2ccco2)C(=O)c2cccc(C#N)c2)s1	none
COc1ccc(Nc2cc(C)nc3nc(C)nn23)c(OC)c1	none
CC(C)(C)NC(=O)NC(=O)COC(=O)c1cccc(F)c1	none
O=C1CSC(=S)N1c1cccnc1	GSH bead fluor 266
Cc1cc(C(=O)CCC(=O)Nc2ccc(C(N)=O)cc2)c(C)s1	none (no result: Arr AP2 block, Avidin bead fluor, GSH bead fluor)
O=C1CCC(C(=O)N2CCCCO2)CN1Cc1ccc(Cl)cc1 (stereo not given)	none (no result: Avidin bead fluor, GSH bead fluor)
Cc1cc2ccccc2n1CCNC(=O)c1ccccc1	DSG3 Ab inh inconclusive
Cc1ccc(C(=O)NNC(=O)CSc2nnc3c(n2)[nH]c2ccc(F)cc23)cc1	none
C=CCNS(=O)(=O)c1cccc2cc(C(=O)O)c(O)cc12	Avidin bead fluor 50 (no result: DSG3 Ab inh)
O=C(c1ccc(-c2ccc(Cl)cc2)o1)N1CCN(S(=O)(=O)c2cccs2)CC1	none (no result: Avidin bead fluor, GSH bead fluor)
COc1ccc(NC(=O)CS(=O)(=O)c2ccccc2Cl)cc1	none (no result: Avidin bead fluor, GSH bead fluor)
O=C(NCCc1ccc(Cl)cc1)c1nnc(Cc2ccc(Cl)cc2)o1	none
CCCc1nnc(NC(=O)CSc2nnc(-c3ccco3)n2C)s1	none (no result: DSG3 Ab inh, Avidin bead fluor, GSH bead fluor)
Cc1ccc(C(=O)NNC(=O)c2ccoc2C)s1	none (no result: Avidin bead fluor, GSH bead fluor)
Nc1cc(-c2ccc(Cl)cc2)nn1S(=O)(=O)c1ccccc1	DSG3 Ab inh 24.7
CCc1ccc(C(=O)COC(=O)CNC(=O)c2cccs2)cc1	Avidin bead fluor 78
COc1ccc(N2CCN(S(=O)(=O)c3cccc(C(F)(F)F)c3)CC2)cc1	DSG3 Ab inh -25
CCOC(=O)c1ccc(NS(=O)(=O)c2ccc3c(c2)n(C)c(=O)n3C)cc1	DSG3 Ab inh inconclusive (no result: Avidin bead fluor, GSH bead fluor)
Cc1ccc(SSc2cc(C)ccc2N)c(N)c1	DSG3 Ab inh 65 (no result: Avidin bead fluor, GSH bead fluor)
C[C@@H]1CN([C@H](C)CO)C(=O)c2c(c3ccccc3n2C)-c2ccccc2CO[C@H]1CN(C)C(=O)CCC(F)(F)F	none (no result: Arr AP2 block, Avidin bead fluor, GSH bead fluor)
CN(Cc1ccccc1)S(=O)(=O)c1ccc(NS(=O)(=O)Cc2ccccc2)cc1	Avidin bead fluor 50
Cc1cc(Cn2nnc3ccccc32)c(O)c(C(C)(C)C)c1	none (no result: Avidin bead fluor, GSH bead fluor)
Cc1ccc(SCc2c(C(=O)N/N=C/c3ccc(C)o3)nnn2-c2nonc2N)cc1	DSG3 Ab inh 86 (no result: Arr AP2 block, Avidin bead fluor, GSH bead fluor)
CCC(=O)c1cn(CC(=O)Nc2cccc(OC)c2)c2ccccc12	none (no result: Avidin bead fluor, GSH bead fluor)
CCCCN(C(=O)/C=C/c1ccccc1)C1CCS(=O)(=O)C1 (stereo not given)	DSG3 Ab inh 74 (no result: Avidin bead fluor, GSH bead fluor)
CC(C)(C)C1CCC(C(=O)Nc2ccccc2)CC1 (stereo not given)	DSG3 Ab inh 66.0
Cc1cc(C)n(-c2ncnc3sc4c(c23)CCCC4)n1	none
CC(=O)N=c1sc(S(N)(=O)=O)nn1C	DSG3 Ab inh -12.3
N#C/C(=C\c1ccc(N2CCOCC2)o1)C(=O)Nc1ccc(O)cc1	none

Screens as filed in PubChem BioAssay.
